The record followed here is ChEMBL document CHEMBL5647683 (Oncogene, 2008).

Test [1] deals with A-431. Put plainly: Antitumor activity against human A-431 cells xenografted athymic NMRI-nu/nu female mouse as reduction in tumor volume at 2x100 mg/kg, po administered daily for 25 days relative to control. In kind it is functional. To be noted: dose 100 mg/kg, time 25 day. The procedure, abridged:
(§1)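 Female athymic NMRI-nu/nu mice (5–6 weeks, 21–31 g) given 1–5×10⁶ cells into the right flank; MDA-MB-453 tumors started from fresh 2×2×2 mm fragments. At 40–130 mm³, tumors were randomized to weight-based daily oral gavage (10 ml/kg; 1.8% HP-β-CD, 5% acetic acid (10%), 0.5% Natrosol) or vehicle. Caliper measurement 3×/week, volume π/6×L×W². Expressed as cumulative treated/control volume ratio; one-way ANOVA with Dunnett's test.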

Test [2] in a line: Inhibition of human EGFR S752_I759del8-T790M mutant expressed in mouse BaF3 cells assessed as reduction in cell survival incubated for 48 hrs by WST assay.
The nature of test [3]: Inhibition of human EGFR L747_P753del7insS-T790M mutant expressed in mouse BaF3 cells assessed as reduction in cell survival incubated for 48 hrs by WST assay.
Test [4] in a line: Inhibition of human EGFR variant III deletion expressed in mouse BaF3 cells assessed as reduction in cell survival incubated for 48 hrs by WST assay.
Test [5] is described as follows: Inhibition of human EGFR S752_I759del8 mutant expressed in mouse BaF3 cells assessed as reduction in cell survival incubated for 48 hrs by WST assay.
Test [6] is described as follows: Inhibition of human EGFR L858R-T790M double mutant expressed in mouse BaF3 cells assessed as reduction in cell survival incubated for 48 hrs by WST assay.
Test [7] deals with A-431. Description: Antitumor activity against human A-431 cells xenografted athymic NMRI-nu/nu female mouse as reduction in tumor volume at 75 mg/kg, po administered daily for 25 days relative to control. In kind it is functional. Conditions: time 25 day. The procedure, abridged: as §1
A general note: Xenograft models place foreign cells or tissue in a host animal.

Each structure is given as a SMILES string. Some results are limits rather than exact numbers.

One may read the T/C as the ratio of treated to control. With `CS(=O)(=O)CCNCc1ccc(-c2ccc3ncnc(Nc4ccc(OCc5cccc(F)c5)c(Cl)c4)c3c2)o1` [LAPATINIB], the T/C in the test with A-431 [1] is recorded as 32%.

The term IC50 denotes the midpoint of a concentration-inhibition curve. On to `C#Cc1cccc(Nc2ncnc3cc(OCCOC)c(OCCOC)cc23)c1` [ERLOTINIB], for which the IC50 in test [2] is over 10 µM; in test [3], over 10 µM; in test [4], 0.144 µM; in test [5], 0.033 µM; in test [6], over 10 µM.

Regarding `COc1cc2ncnc(Nc3ccc(F)c(Cl)c3)c2cc1OCCCN1CCOCC1` [GEFITINIB], the T/C in the test on A-431 [7] was determined as 46%.
